Experimental findings from ChEMBL document CHEMBL1151979, “Antiallergic potential on RBL-2H3 cells of some phenolic constituents of Zingiber officinale (ginger)” (J Nat Prod, 2009) are described below.

Active and inactive are the calls of the source. The rule behind the calls is not given here.

As usually defined, the IC50 is the concentration needed to halve the response being measured. Higher therefore signals a need for much substance. One may read the inhibition as the share of the control response that was lost under treatment.

The nature of data set [1]: Cytotoxicity against rat RBL2H3 cells after 12 hrs by MTT assay. In kind it is cell-based. To be noted: RBL-2H3, 12 h. In short, it runs like this: (§1)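 MTT viability assay in RBL-2H3 cells grown to 70-80% confluence and then exposed to compound; untreated and ≤0.5% DMSO cultures served as controls. MTT stock 5 mg/mL was diluted 1:10 into medium 3 h before the end of exposure, then incubated 2 h at 37 °C. Formazan was dissolved in DMSO and read at 600 nm. Viability is given as % of control OD, ≥3 repeats, and IC50 was derived from this.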
For orientation: Tetrazolium assays rely on reduction of a dye to a coloured formazan, in cell work by metabolically active cells.

The test system of data set [2] is RBL-2H3. Description: Antiallergic activity in mIgE-DNP and DNP-BSA-stimulated rat RBL2H3 cells assessed as inhibition of beta-hexosaminidase release at 200 uM pretreated before mIgE-DNP challenge. The data set is classed as functional, cell-based. To be noted: TDE = time-dependent effect. In short, it runs like this:
(§2)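 RBL-2H3 cells (DMEM, 10% FBS) seeded at 1 × 10^5/well and left 4-6 h at 37 °C to adhere. Compound was added at final concentrations for various pretreatment times, then mIgE-DNP was added for 16 h. Cells were washed in Tyrode's buffer (pH 7.4, 1 mg/mL BSA) and challenged with DNP-BSA 1 µg/mL for 1 h at 37 °C. Supernatant was incubated with p-NAG in citrate pH 4.5 for 1 h at 37 °C and read at A405. Inhibition was calculated against Triton X-100 total-release and spontaneous-release controls.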

For data set [3], the system named is RBL-2H3. Put plainly: Antiallergic activity in mIgE-DNP and DNP-BSA-stimulated rat RBL2H3 cells assessed as inhibition of beta-hexosaminidase release pretreated before mIgE-DNP challenge measured after 12 to 48 hrs. In kind it is functional, cell-based. The gist of the method:
as §2

Data set [4] can be described thus: Cytotoxicity against rat RBL2H3 cells at 200 uM after 12 hrs by MTT assay. In kind it is cell-based. To be noted: rbl-2h3, 12 h. The gist of the method:
as §1

Data set [5] in a line: Cytotoxicity against rat RBL2H3 cells at 120 uM after 12 hrs by MTT assay. In kind it is cell-based. To be noted: rbl-2h3, 12 h. In short, it runs like this: as §1
Data set [6] has as its system RBL-2H3. Put plainly: Antiallergic activity in mIgE-DNP and DNP-BSA-stimulated rat RBL2H3 cells assessed as inhibition of beta-hexosaminidase release at 100 uM pretreated before mIgE-DNP challenge measured after 12 hrs. The data set is classed as functional, cell-based. In short, it runs like this:
as §2

The test system of data set [7] is RBL-2H3. Description: Antiallergic activity in mIgE-DNP and DNP-BSA-stimulated rat RBL2H3 cells assessed as inhibition of beta-hexosaminidase release at 1 uM pretreated before mIgE-DNP challenge measured after 12 hrs relative to control. In kind it is functional. The gist of the method: as §2
The test system of data set [8] is RBL-2H3. Put plainly: Antiallergic activity in mIgE-DNP and DNP-BSA-stimulated rat RBL2H3 cells assessed as inhibition of beta-hexosaminidase release at 200 uM pretreated before mIgE-DNP challenge measured after 24 hrs relative to control. The data set is classed as functional. The gist of the method: as §2
Data set [9] concerns RBL-2H3. Description: Antiallergic activity in mIgE-DNP and DNP-BSA-stimulated rat RBL2H3 cells assessed as inhibition of beta-hexosaminidase release at 100 uM pretreated before mIgE-DNP challenge measured after 48 hrs relative to control. The data set is classed as functional. The gist of the method: as §2
Data set [10] concerns RBL-2H3. Description: Antiallergic activity in mIgE-DNP and DNP-BSA-stimulated rat RBL2H3 cells assessed as inhibition of beta-hexosaminidase release at 1 uM pretreated before mIgE-DNP challenge measured after 48 hrs relative to control. In kind it is functional. In short, it runs like this: as §2
In data set [11] the test system is RBL-2H3. Description: Antiallergic activity in mIgE-DNP and DNP-BSA-stimulated rat RBL2H3 cells assessed as inhibition of beta-hexosaminidase release at 100 uM pretreated before mIgE-DNP challenge measured after 24 hrs relative to control. The data set is classed as functional. In short, it runs like this: as §2
In data set [12] the test system is RBL-2H3. Put plainly: Antiallergic activity in mIgE-DNP and DNP-BSA-stimulated rat RBL2H3 cells assessed as inhibition of beta-hexosaminidase release at 1 uM pretreated before mIgE-DNP challenge measured after 24 hrs relative to control. In kind it is functional. The gist of the method:
as §2

The subject of data set [13] is RBL-2H3. Description: Antiallergic activity in mIgE-DNP and DNP-BSA-stimulated rat RBL2H3 cells assessed as inhibition of beta-hexosaminidase release at 200 uM pretreated before mIgE-DNP challenge measured after 48 hrs relative to control. In kind it is functional. The gist of the method: as §2
Data set [14] deals with RBL-2H3. Description: Antiallergic activity in mIgE-DNP and DNP-BSA-stimulated rat RBL2H3 cells assessed as inhibition of beta-hexosaminidase release at 200 uM pretreated before mIgE-DNP challenge measured after 12 hrs. In kind it is functional, cell-based. In short, it runs like this:
as §2

In turn, `COc1cc(CCC(=O)CC(O)CCc2ccc(O)c(OC)c2)ccc1O` (stereo not drawn) [HEXAHYDROCURCUMIN] gave a half-maximal inhibitory concentration (IC50) in data set [1] of 152 µM. In addition, the values for the inhibition result with RBL-2H3 [2] and with RBL-2H3 [3] were “tde” and “Dose-dependent effect”, respectively. In data set [4], the Activity result is “Toxic”.
For `CCCCC/C=C/C(=O)CCc1ccc(O)c(OC)c1` [SHOGAOL], the IC50 in data set [1] worked out at 90.4 µM. In addition, the Activity result in data set [5] was “Toxic”.
Consider `CCCCCC(=O)/C=C(O)/C=C/c1ccc(O)c(OC)c1`, for which the inhibition result in the data set with RBL-2H3 [6], with RBL-2H3 [8], in the data set with RBL-2H3 [9], with RBL-2H3 [11], in the data set on RBL-2H3 [13] and with RBL-2H3 [14] was “Active” in each case. The inhibition at 1 µM with RBL-2H3 [7], with RBL-2H3 [10] and with RBL-2H3 [12] was 60% each time. The compound also registered an IC50 in [1] of 38.5 µM.
As for `CCCCC[C@H](O)CC(=O)CCc1ccc(O)c(OC)c1` [GINGEROL], the inhibition entry with RBL-2H3 [6], in the data set with RBL-2H3 [8], in the data set on RBL-2H3 [9], in the data set with RBL-2H3 [11], in the data set with RBL-2H3 [13] and with RBL-2H3 [14] was “Active” throughout. Further, the inhibition at 1 µM in the data set on RBL-2H3 [7], in the data set on RBL-2H3 [10] and in the data set with RBL-2H3 [12] was 60% throughout. The midpoint of inhibition in data set [1], the IC50, lay at 185 µM. In [4], the Activity result is “Toxic”.
For `CCCCCCCCC[C@H](O)CC(=O)CCc1ccc(O)c(OC)c1`, the inhibition entry in the data set on RBL-2H3 [6], with RBL-2H3 [8], in the data set with RBL-2H3 [9], in the data set with RBL-2H3 [11], with RBL-2H3 [13] and in the data set with RBL-2H3 [14] was “Active” in each case. Moreover, the inhibition at 1 µM with RBL-2H3 [7], in the data set on RBL-2H3 [10] and in the data set with RBL-2H3 [12] was 60% each time. This compound also had an IC50 in [1] of 112 µM. Further, in data set [5], the Activity entry is on record as “Toxic”.
